HSP90 inh = inhibitors of HSP90 luciferase refolding in rabbit reticulocyte lysate; inhibition, % at 5.6 µM; luciferase refolding luminescence, 3 h; 290,000 compounds, 0.91% hits; AID 1789;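 active = inhibition above the screen-wide mean plus 3 SD, computed separately per campaign, cut at about 16% in these data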;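 note: inhibitors lower the luminescence because luciferase stays unfolded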
STAT3 inh = STAT3 signaling inhibition; U3A cells, IL-6 STAT3-luciferase reporter, luminescence; host cell line lacks STAT1; inhibition, % at 5.5 µM; 190,000 compounds, 0.89% hits;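 active = inhibition above the mean inhibition across all screened compounds plus 3 SD, cut at about 44% in these data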
STAT1 inh = reduces IFN-gamma driven STAT1 reporter signal | NIH 3T3 STAT1-luciferase reporter, luminescence | inhibition, % at 5.5 µM | 200,000 compounds, 0.35% hits | AID 920;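 active = inhibition above a set limit, the mean inhibition across all tested compounds plus 3 SD, cut at about 34% in these data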
STAT3 act = STAT3 signaling activation; U3A cells, IL-6 STAT3-luciferase reporter, luminescence; 100% = signal with IL-6 EC80 alone; 190,000 compounds, 0.91% hits; activation (% of control), % at 5.6 µM;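 active = activation above the screen-wide mean of compound activation plus 3 SD, cut at about 130% in these data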
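Material: STAT3-luciferase reporter U3A cells. Controls: IL-6-treated wells, 100% activation. Read-out: % activation versus median of IL-6-stimulated wells. Probe or stimulus: IL-6 stimulus at 33 ng/mL final. Timing: compound 1 h, then IL-6 6 h at 37 °C. Signal: reporter luminescence signal.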
C8 TRAIL sens = sensitizes caspase-8 expressing cells to TRAIL; inhibition (viability loss, TRAIL sensitization), % at 10 µM; AID 624354; NB7+C8 cells + TRAIL, ATPlite viability luminescence; 360,000 compounds, 1% hits;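 active = compounds causing at least 50% loss of cell viability in the single-dose screen, relative to plate controls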
PPC-1+TRAIL kill = PPC-1 cancer cell killing with TRAIL present; PPC-1 cells + TRAIL, ATPLite viability luminescence; cell killing (% activity), % at 4 µM or 5 µM; 220,000 compounds, 0.41% hits;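 active = cell killing above 50% in the first pass at 4 µM, then a duplicate retest at 5 µM averaging 50% or more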
Hits are given with their value; – = inactive; · = no result shown; ! = not confirmed by another sample. In the library only some 2.3% were active in any assay of this set; here they are far more common.

SMILES	HSP90 inh	STAT3 inh	STAT1 inh	STAT3 act	C8 TRAIL sens	PPC-1+TRAIL kill
O=Nc1c(O)c2ccccc2c2ccccc12	·	·	·	·	92	·
O=C(CSc1ccc2c(c1)OCCO2)Nc1ccc(Cl)cn1	–	–	–	–	–	–
CN(C)C(=S)Nc1ccc2c(c1)OCO2	–	–	–	–	–	–
O=C1C=C(c2c(O)ccc3ccccc23)c2ccccc2C1=O	·	·	·	·	86	·
COc1ccc2nc(NC(=O)c3ccccc3O)sc2c1	–	·	·	·	78.0	·
O=c1c(Br)ccc(Br)cc1Br	·	·	·	·	93	·
CC(OC(=O)c1cc(O)c2ccccc2c1O)C(=O)Nc1ccc(C(N)=O)cc1 (stereo not given)	·	·	·	·	57	·
COc1cccc(/C=N/NC(=O)c2ccc([N+](=O)[O-])cc2Cl)c1O	–	–	–	–	55	–
CN(C(=O)c1ccc(NC(=O)Cc2ccc(NC(=O)C3CCCN(C(=O)C4CCCCC4)C3)cc2)cc1)C1CC1 (stereo not given)	·	·	·	·	–	·
O=C(Nc1nc(-c2ccccn2)cs1)c1ccc2c(c1)OCCO2	–	·	–	·	50.7	–
Cn1c(SCC(=O)NCc2ccccc2)nc2c([nH]c3ccccc32)c1=O	–	–	–	–	·	–
O=C(NCCNC(=O)c1cc(OCC(F)(F)F)ccc1OCC(F)(F)F)Nc1ccc(Cl)cc1	–	–	–	–	·	–
Cc1ccc(C(=O)NC2CC(=O)N(c3ccc4c(c3)OCCO4)C2)cc1[N+](=O)[O-] (stereo not given)	·	·	·	·	–	·
CC(C)(C)C(=O)Oc1ccc2cc(-c3ccc4ccccc4n3)c(=O)oc2c1	–	–	–	–	–	–
CCCCn1c(NC(=O)c2ccco2)c(S(=O)(=O)c2ccc(C)cc2)c2nc3ccccc3nc21	–	–	–	–	–	–
COc1ccc(C)cc1NC(=O)NCc1ccc(F)cc1	–	–	–	–	–	–
Cc1cc(C)cc(C(=O)O/N=C(\N)c2ccc(Br)cc2)c1	–	–	–	–	90.0	–
Cn1c(SCC(=O)Nc2ccccc2)nc2c([nH]c3ccccc32)c1=O	–	–	–	–	–	–
COC(=O)c1ccc(COc2ccc(/C=N/Nc3cccc(C(=O)O)c3)cc2)cc1	22.7	·	·	·	–	–
COc1ccc(NC(=S)NNc2ccc(S(=O)(=O)Nc3ccccc3C(=O)O)cc2[N+](=O)[O-])cc1	20.2	·	·	·	–	–
Cc1sc2c(c1C)c(=O)n(-c1ccccc1)c1nnc(C)n21	–	–	–	–	–	–
c1ccc2c(c1)nnn1c3ccccc3nc21	–	48.3	–	–	·	–
COc1ccc(NC(=O)c2ccc(C)cc2)cc1	–	·	·	·	68	·
COc1ccc(C)cc1N(C(=O)c1cccc(F)c1)c1nc2ccccc2s1	–	–	–	134	–	–
CC(=O)Nc1cccc(-c2csc(Nc3ccc(C)cn3)n2)c1	–	–	–	–	64	–
SMILES	HSP90 inh	STAT3 inh	STAT1 inh	STAT3 act	C8 TRAIL sens	PPC-1+TRAIL kill
O=C(c1ccco1)N1CCN(c2ncnc3c(-c4ccccc4)nsc23)CC1	–	–	–	–	–	–
COc1ccc(C=NNc2ccc(S(=O)(=O)Nc3ccccc3C(=O)O)cc2[N+](=O)[O-])c(OC)c1	·	·	·	·	–	·
O=[N+]([O-])c1ccc(N=Nc2ccc(O)c3ccccc23)cc1	·	·	·	·	63	·
O=c1c(/C=C(\O)c2ccc(F)cc2)nc2ccccc2n1-c1ccccc1	–	–	–	–	–	–
CCCN1CCN(CC(=O)Nc2nnc(C)s2)CC1	–	·	·	·	–	·
CCN(CC)S(=O)(=O)c1ccc(Oc2ccccc2OC)cc1	–	·	·	·	–	–
COC(=O)C12OCC34C(CC5C(C)=C(O)C(=O)CC5(C)C3C(O)C1O)OC(=O)C(OC(=O)C=C(C)C)C24 (stereo not given)	·	·	·	·	65	·
C=CC(=O)Nc1ccc(Nc2nc(NC3CCC(N(C)C)CC3)nc3c2ncn3C(C)C)cc1 (stereo not given)	·	·	·	·	73	·
CC1CN(C(=O)COC(=O)c2ccc(O)cc2)CC(C)O1 (stereo not given)	–	·	·	·	–	·
O=C1CCCC(=O)N1c1ccc(F)cc1	–	·	·	·	–	·
CCC1=NN(C(=O)c2ccc(C)cc2)C(O)(c2ccc(Br)cc2)C1 (stereo not given)	–	–	–	–	–	–
Cc1nn(-c2ccccc2)c(C)c1-c1cc(C(=O)N/N=C/c2ccc(O)cc2)[nH]n1	–	·	·	·	50	–
Nc1cnnc(N/N=C\c2ccccc2)c1Cl	·	·	·	·	48.7	·
COc1ccc(C(=O)Nc2ccccc2C(=O)Nc2ccc(C(=O)O)cc2)cc1	–	·	·	·	–	·
Cc1ccc(NC2=C(N3CCOCC3)C(=O)c3ccccc3C2=O)cc1	–	–	–	–	55.6	–
COc1ccc(C(=O)Nc2ccccc2C(=O)Nc2ccncc2)cc1	–	·	·	·	65	·
COc1cc(/C=C2\COC/C(=C\c3cc(OC)c(OC)c(OC)c3)C2=O)cc(OC)c1OC	–	·	·	·	72.2	–
Cc1nc2c(ccc3nc(NC(=O)C4CC4)sc32)s1	–	–	–	156.9	–	–
Cc1cc(=O)[nH]c2nnc(-c3ccc(Br)cc3)n12	–	·	·	·	73.1	·
COc1ccc(N2C(=O)N(Cc3ccc(C)cc3)c3ccccc3S2(=O)=O)cc1	27	–	–	–	–	–
CN(C)CCCNC(=O)c1ccc(-c2nc(-c3ccc(Cl)cc3)cs2)cc1	–	–	–	–	90	–
COc1cc(OC)cc(C(=O)/C=C2\Sc3ccccc3N2C)c1	–	–	–	–	–	–
CC(=O)n1cc(N(C(=O)CCl)c2ccc(Cl)cc2)c2ccccc21	–	·	·	·	93.9	–
O=C1c2ccccc2S(=O)(=O)c2cc(N3CCOCC3)ccc21	·	·	·	·	66.4	·
O=C(N1CCOCC1)N1CCN(c2nc(-c3ccccc3)cs2)CC1	–	–	–	–	–	–
SMILES	HSP90 inh	STAT3 inh	STAT1 inh	STAT3 act	C8 TRAIL sens	PPC-1+TRAIL kill
O=C(CCl)N1c2ccccc2CCc2ccccc21	–	·	·	·	95	·
CC1Cc2ccccc2N1C(=O)COC(=O)c1ccco1 (stereo not given)	·	·	·	·	–	·
C[C@@H]1O[C@@H](Oc2c(-c3cc(O)c(O)c(O)c3)oc3cc(O)cc(O)c3c2=O)[C@H](O)[C@H](O)[C@H]1O	–	–	–	–	–	–
CN(CC(=O)Nc1cccc2ccccc12)C(=O)c1ccc(NC(=O)CC#N)cc1	·	·	·	·	–	·
Cc1ccc2sc(N(CCCN(C)C)C(=O)c3ccc(S(=O)(=O)N(C)Cc4ccccc4)cc3)nc2c1C	·	·	·	·	69	·
Cc1ccc(/C=C2\SC(N3CCCC3)=NC2=O)cc1	–	–	–	–	·	–
Cn1c(/N=C/c2c(O)ccc3ccccc23)nc2ccccc21	–	–	–	134	–	–
CCOc1ccc(CCNC(=O)CCS(=O)(=O)c2ccc(OC)cc2)cc1OCC	–	–	–	–	–	–
CN(C)S(=O)(=O)c1cccc(NC(=O)c2ccncc2)c1	–	–	–	–	–	–
O=C(O)C1C2C=CC(C2)C1C(=O)N1CCN(C/C=C/c2ccccc2)CC1 (stereo not given)	–	–	–	–	–	–
O=c1/c(=C/c2ccccn2)sc2nc3ccccc3n12	–	–	–	–	54.4	–
CCCCc1c(-c2ccccc2OC)ncn1CCc1ccc(Cl)cc1	·	·	·	·	–	·
CCOc1ccc2nc(NC(=O)c3ccc(C)o3)sc2c1	·	·	·	·	58	·
Cc1oc2c(c1C(=O)c1ccccc1)C(=O)C(=O)c1ccccc1-2	–	–	–	–	97.0	–
